These results are taken from ChEMBL document CHEMBL1141219, “Chemoenzymatic synthesis of a series of 4-substituted glutamate analogues and pharmacological characterization at human glutamate transporters subtypes 1-3” (J Med Chem, 2005).

What all share (assay type): functional, cell-based
In test [1] the target is Excitatory amino acid transporter 1 (Homo sapiens) (UniProt P43003). As to the kind of experiment: Binding affinity to human EAAT1 expressed in HEK293 cells in FMP (FLPR) assay. The method, boiled down: (§1)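 HEK293 cells stably expressing the human transporter, seeded on poly-D-lysine plates in DMEM with 10% dialyzed FBS and G-418 for 16–24 h. Cells washed in Krebs buffer (pH 7.4), then loaded with FMP dye for 30 min at 37 °C. Read at room temperature, excitation 530 nm and emission 560 nm, for up to 1 min after substrate addition. Non-substrate inhibitors were preincubated and tested against 30 μM Glu. Seven-concentration curves from maximal responses, duplicate, at least three times.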

Test [2] addresses Excitatory amino acid transporter 2 (Homo sapiens) (UniProt P43004). As to the kind of experiment: Binding affinity to human EAAT2 expressed in HEK293 cells in FMP (FLPR) assay. In a few lines:
as §1

The target of test [3] is T1, Excitatory amino acid transporter 3 (Homo sapiens) (UniProt P43005).
T1 sequence (whole entry): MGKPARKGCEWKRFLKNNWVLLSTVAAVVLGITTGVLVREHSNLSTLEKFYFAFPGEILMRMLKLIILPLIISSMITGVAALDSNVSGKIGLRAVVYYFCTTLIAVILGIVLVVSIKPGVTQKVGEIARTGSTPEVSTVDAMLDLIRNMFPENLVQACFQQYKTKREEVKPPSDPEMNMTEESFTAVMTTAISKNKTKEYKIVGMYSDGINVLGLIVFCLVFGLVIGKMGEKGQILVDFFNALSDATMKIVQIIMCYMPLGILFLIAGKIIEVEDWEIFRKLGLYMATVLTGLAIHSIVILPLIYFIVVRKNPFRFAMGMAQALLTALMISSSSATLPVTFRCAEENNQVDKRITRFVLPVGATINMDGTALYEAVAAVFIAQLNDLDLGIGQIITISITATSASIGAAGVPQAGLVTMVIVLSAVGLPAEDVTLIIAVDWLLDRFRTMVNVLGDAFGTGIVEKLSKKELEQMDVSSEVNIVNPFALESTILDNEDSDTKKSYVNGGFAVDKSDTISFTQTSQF
Nature of the test: Binding affinity to human EAAT3 expressed in HEK293 cells in FMP (FLPR) assay. The method, boiled down:
as §1

Excitatory amino acid transporter 2 (Homo sapiens), sequence (P43004 whole entry): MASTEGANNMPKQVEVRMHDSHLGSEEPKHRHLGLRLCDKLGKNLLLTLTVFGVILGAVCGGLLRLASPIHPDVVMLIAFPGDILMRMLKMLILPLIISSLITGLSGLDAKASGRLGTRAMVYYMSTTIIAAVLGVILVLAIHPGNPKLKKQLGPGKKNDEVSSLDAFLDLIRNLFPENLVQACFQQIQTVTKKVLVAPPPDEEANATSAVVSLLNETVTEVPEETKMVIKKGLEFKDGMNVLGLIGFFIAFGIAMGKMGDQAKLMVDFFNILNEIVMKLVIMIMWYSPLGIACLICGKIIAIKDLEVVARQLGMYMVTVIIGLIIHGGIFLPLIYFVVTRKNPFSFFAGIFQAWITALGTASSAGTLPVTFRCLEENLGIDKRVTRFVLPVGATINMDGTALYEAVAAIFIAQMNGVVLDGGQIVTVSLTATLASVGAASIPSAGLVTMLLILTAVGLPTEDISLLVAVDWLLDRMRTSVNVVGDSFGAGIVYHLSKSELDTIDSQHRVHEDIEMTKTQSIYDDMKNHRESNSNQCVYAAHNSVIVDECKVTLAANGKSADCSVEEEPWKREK
Excitatory amino acid transporter 1 (Homo sapiens), sequence (P43003 whole entry): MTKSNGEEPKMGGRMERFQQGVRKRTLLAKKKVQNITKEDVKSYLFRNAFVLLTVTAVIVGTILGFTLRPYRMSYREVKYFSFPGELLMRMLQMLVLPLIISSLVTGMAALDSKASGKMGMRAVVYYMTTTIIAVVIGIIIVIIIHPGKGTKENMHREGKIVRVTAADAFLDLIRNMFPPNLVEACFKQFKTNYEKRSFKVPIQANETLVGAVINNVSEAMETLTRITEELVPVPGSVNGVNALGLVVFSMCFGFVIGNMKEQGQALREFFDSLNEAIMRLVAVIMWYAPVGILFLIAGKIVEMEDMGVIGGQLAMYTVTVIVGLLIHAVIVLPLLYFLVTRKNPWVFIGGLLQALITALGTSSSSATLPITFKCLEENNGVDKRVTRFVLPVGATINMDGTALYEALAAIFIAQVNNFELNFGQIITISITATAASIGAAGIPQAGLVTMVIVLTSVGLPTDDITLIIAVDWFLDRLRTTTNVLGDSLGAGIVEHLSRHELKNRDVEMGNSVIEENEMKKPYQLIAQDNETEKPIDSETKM

Turning to `N[C@@H](CCC(=O)O)C(=O)O`, the pKm in test [1] is 5.04; in test [2], 4.69; in test [3] it was 4.61.
For the compound `N[C@@H](C[C@@H](O)C(=O)O)C(=O)O`, the pKm in test [1], in test [2] and in test [3] was 3 each time.
In the case of `N[C@@H](C[C@H](O)C(=O)O)C(=O)O`, the pKm was 4.06 in test [1], 4.21 in test [2] and 4.16 in test [3].
In test [1], `C[C@H](C[C@H](N)C(=O)O)C(=O)O` displayed a pKm of 4.92.
